# In PMC6175367 (Journal of Clinical Pharmacology, 2018):
# Structures can show the parent of a compound that is named as a salt.
# How the values were obtained:
# [1] = dose of up to 200 mg, healthy nonelderly adult male subjects, CPH‐001; cited from earlier work
# [2] = Safety evaluation: adverse events, vital signs, weight, ECG, laboratory tests; assay type: in vivo, human
# [3] = Plasma pharmacokinetics after multiple oral administrations of imarikiren; assay type: in vivo, human
# Outline: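 Healthy males (nonelderly 20–45 y, elderly 65–85 y) took test compound or placebo tablets orally once daily for 7 days (80 or 160 mg). Fluids were withheld from 2 h pre-dose to 4 h post-dose. Plasma parent and metabolite were measured by HPLC‑MS/MS, with noncompartmental analysis on actual sampling times. Accumulation = 100 × AUC0‑tau day 7/day 1. Age effect: elderly−nonelderly difference in ln AUC0‑tau and Cmax, day 7, with 90%/95% CI.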
# [4] = tested on: plasma active renin concentration (PRC); assay: Plasma active renin concentration; assay type: in vivo, human
# Outline: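 Healthy Japanese male volunteers (nonelderly 20‑45 y, elderly 65‑85 y) took test compound or placebo tablets orally once daily for 7 days, 30 min after starting breakfast with 200 mL water. Sodium-matched meals were given. Plasma active renin was measured by immunoradiometric assay at 1 h predose and 1, 2, 4, 6, 12 h postdose on days 1 and 7, 1 h predose on days 2‑6, and 23, 47, 71 h after the last dose.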
# [5] = tested on: plasma angiotensin II concentration (AII); assay: Plasma angiotensin II concentration; assay type: in vivo, human
# Outline: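 Double-blind, placebo-controlled once-daily oral tablet dosing for 7 days in healthy Japanese men (nonelderly 20‑45 y, elderly 65‑85 y), given 30 min after starting breakfast with 200 mL water, with uniform meals. Plasma angiotensin II was measured by radioimmunoassay at 1 h predose and 1‑12 h postdose on days 1 and 7, predose on days 2‑6, and up to 71 h after the last dose.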
# [6] = single‐dose administration; cited from earlier work
# [7] = target: T1, plasma renin activity (PRA) (Homo sapiens, UniProt P00797); assay type: in vivo
# T1 sequence (P00797 67-406): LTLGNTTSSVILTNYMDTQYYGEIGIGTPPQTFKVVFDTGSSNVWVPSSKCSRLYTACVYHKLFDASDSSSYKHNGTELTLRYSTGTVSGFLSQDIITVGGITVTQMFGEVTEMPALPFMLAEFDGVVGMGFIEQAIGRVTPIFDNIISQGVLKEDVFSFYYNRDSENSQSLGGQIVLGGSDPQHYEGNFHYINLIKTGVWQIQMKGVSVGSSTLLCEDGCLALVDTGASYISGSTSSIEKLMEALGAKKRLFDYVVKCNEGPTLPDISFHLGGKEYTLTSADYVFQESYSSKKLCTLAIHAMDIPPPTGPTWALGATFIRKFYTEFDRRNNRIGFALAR
# PRA [8] = conditions: ≥5 mg dose, CPH‐001 study; cited from earlier work
# PRA [9] = conditions: aliskiren 300 mg on day 1 and days 4‐10, Japanese and white subjects; cited from earlier work
# [10] = imarikiren 80 mg once daily 7 days, elderly (n = 9)
# [11] = imarikiren 80 mg once daily 7 days, nonelderly (n = 9)
# [12] = imarikiren 80 mg, nonelderly (2 of 9 subjects)
# [13] = imarikiren 160 mg once daily 7 days, nonelderly (n = 9)
# [14] = imarikiren 80 mg, day 7, Cohort 3 vs Cohort 1
# [15] = imarikiren 80 mg, nonelderly, listed as imarikiren
# [16] = imarikiren 160 mg, nonelderly, listed as imarikiren
compound,measurement,setting,value
"COCCCCn1c(C(=O)N(CC(C)C)[C@@H]2CNC[C@H](C(=O)N3CCOCC3)C2)nc2ccccc21 [Imarikiren, Imarikiren hydrochloride]",Tolerability of single dose,[1],good tolerability
same,Overall safety and tolerability,"[2]; 80 or 160 mg for 7 days nonelderly, 80 mg elderly",safe and well tolerated
same,Intensity of TEAEs,"[2]; all TEAEs, with the exception of moderate urticaria in 1 nonelderly subject (80 mg)",mild in intensity
same,Changes in ECG parameters,[2]; all cohorts,No obvious changes
same,Serious TEAEs and deaths,"[2]; all cohorts, during the study",no serious TEAEs and no deaths
same,"TEAEs reported, subjects",[2]; all nonelderly subjects who received imarikiren,22.2%
same,"TEAEs related to the study drug, subjects",[2]; all nonelderly subjects who received imarikiren (3 of 18 subjects),16.7%
same,Subjects with any TEAEs,[2]; [10],3 (33.3) n (%)
same,TEAE: Alanine aminotransferase increased,[2]; [10],1 (11.1) n (%)
same,TEAE: Aspartate aminotransferase increased,[2]; [10],1 (11.1) n (%)
same,TEAE: Blood creatinine phosphokinase increased,[2]; [10],0 n (%)
same,TEAE: Blood triglycerides increased,[2]; [10],0 n (%)
same,TEAE: Diarrhea,[2]; [10],1 (11.1) n (%)
same,TEAE: Eye disorders,[2]; [10],0 n (%)
same,TEAE: Feeling hot,[2]; [10],0 n (%)
same,TEAE: Gastrointestinal disorders,[2]; [10],1 (11.1) n (%)
same,TEAE: General disorders and administration site conditions,[2]; [10],0 n (%)
same,TEAE: Headache,[2]; [10],1 (11.1) n (%)
same,TEAE: Investigations,[2]; [10],2 (22.2) n (%)
same,TEAE: Nervous system disorders,[2]; [10],1 (11.1) n (%)
same,TEAE: Pruritus,[2]; [10],0 n (%)
same,TEAE: Skin and subcutaneous tissue disorders,[2]; [10],0 n (%)
same,TEAE: Urticaria,[2]; [10],0 n (%)
same,TEAE: Vision blurred,[2]; [10],0 n (%)
same,TEAE: White blood cell count decreased,[2]; [10],1 (11.1) n (%)
same,TEAE: White blood cell count increased,[2]; [10],0 n (%)
same,Subjects with any TEAEs,[2]; [11],2 (22.2) n (%)
same,TEAE: Alanine aminotransferase increased,[2]; [11],0 n (%)
same,TEAE: Aspartate aminotransferase increased,[2]; [11],0 n (%)
same,TEAE: Blood creatinine phosphokinase increased,[2]; [11],0 n (%)
same,TEAE: Blood triglycerides increased,[2]; [11],0 n (%)
same,TEAE: Diarrhea,[2]; [11],0 n (%)
same,TEAE: Eye disorders,[2]; [11],0 n (%)
same,TEAE: Feeling hot,[2]; [11],1 (11.1) n (%)
same,TEAE: Gastrointestinal disorders,[2]; [11],0 n (%)
same,TEAE: General disorders and administration site conditions,[2]; [11],1 (11.1) n (%)
same,TEAE: Headache,[2]; [11],0 n (%)
same,TEAE: Investigations,[2]; [11],1 (11.1) n (%)
same,TEAE: Nervous system disorders,[2]; [11],0 n (%)
same,TEAE: Pruritus,[2]; [11],1 (11.1) n (%)
same,TEAE: Skin and subcutaneous tissue disorders,[2]; [11],2 (22.2) n (%)
same,TEAE: Urticaria,[2]; [11],1 (11.1) n (%)
same,TEAE: Vision blurred,[2]; [11],0 n (%)
same,TEAE: White blood cell count decreased,[2]; [11],0 n (%)
same,TEAE: White blood cell count increased,[2]; [11],1 (11.1) n (%)
same,"TEAEs related to the study drug, subjects","[2]; imarikiren 80 mg, elderly (2 of 9 subjects)",22.2%
same,"TEAEs reported, subjects","[2]; imarikiren 80 mg, elderly (3 of 9 subjects)",33.3%
same,"TEAEs related to the study drug, subjects",[2]; [12],22.2%
same,"TEAEs reported, subjects",[2]; [12],22.2%
same,Subjects with any TEAEs,[2]; [13],2 (22.2) n (%)
same,TEAE: Alanine aminotransferase increased,[2]; [13],2 (22.2) n (%)
same,TEAE: Aspartate aminotransferase increased,[2]; [13],0 n (%)
same,TEAE: Blood creatinine phosphokinase increased,[2]; [13],0 n (%)
same,TEAE: Blood triglycerides increased,[2]; [13],0 n (%)
same,TEAE: Diarrhea,[2]; [13],0 n (%)
same,TEAE: Eye disorders,[2]; [13],0 n (%)
same,TEAE: Feeling hot,[2]; [13],0 n (%)
same,TEAE: Gastrointestinal disorders,[2]; [13],0 n (%)
same,TEAE: General disorders and administration site conditions,[2]; [13],0 n (%)
same,TEAE: Headache,[2]; [13],0 n (%)
same,TEAE: Investigations,[2]; [13],2 (22.2) n (%)
same,TEAE: Nervous system disorders,[2]; [13],0 n (%)
same,TEAE: Pruritus,[2]; [13],0 n (%)
same,TEAE: Skin and subcutaneous tissue disorders,[2]; [13],0 n (%)
same,TEAE: Urticaria,[2]; [13],0 n (%)
same,TEAE: Vision blurred,[2]; [13],0 n (%)
same,TEAE: White blood cell count decreased,[2]; [13],0 n (%)
same,TEAE: White blood cell count increased,[2]; [13],0 n (%)
same,"TEAEs related to the study drug, subjects","[2]; imarikiren 160 mg, nonelderly (1 of 9 subjects)",11.1%
same,"TEAEs reported, subjects","[2]; imarikiren 160 mg, nonelderly (2 of 9 subjects)",22.2%
same,Change in mean blood pressure,"[2]; imarikiren groups, day 7 compared with baseline",decrease in mean blood pressure
same,Tmax,"[3]; human, plasma, oral, 160 mg, median time to reach the maximum observed plasma concentration (Tmax), nonelderly subjects, all groups (80 and 160 mg), days 1 and 7",1 to 2 h
same,"CL/F, mean (SD)","[3]; imarikiren 80 mg oral once daily, elderly, Day 1",15.2 (4.6) L/hr
same,"CL/F, mean (SD)","[3]; imarikiren 80 mg oral once daily, elderly, Day 7",14.1 (3.4) L/hr
same,"CL/F, mean (SD)","[3]; imarikiren 80 mg oral once daily, nonelderly, Day 1",19.6 (3.6) L/hr
same,"CL/F, mean (SD)","[3]; imarikiren 80 mg oral once daily, nonelderly, Day 7",21.5 (5.6) L/hr
same,AUC0‐tau higher in elderly than in nonelderly subjects,[3]; [14],52%
same,Cmax higher in elderly than in nonelderly subjects,[3]; [14],39%
same,"Accumulation index (AUC) percentage (100 × AUC0‐tau day 7/AUC0‐inf day 1), mean (SD)","[3]; imarikiren 80 mg, nonelderly",94.4 (21.8) %
same,"Accumulation index (t1/2) percentage, mean (SD)","[3]; imarikiren 80 mg, nonelderly",116.4 (39.1) %
same,"R(AUC), AUC accumulation factor percentage (100 × AUC0‐tau day 7/AUC0‐tau day 1), mean (SD)","[3]; imarikiren 80 mg, nonelderly",106.4 (22.4) %
same,"Accumulation index (AUC) percentage (100 × AUC0‐tau day 7/AUC0‐inf day 1), mean (SD)",[3]; [15],94.4%
same,"R(AUC), AUC accumulation factor percentage (100 × AUC0‐tau day 7/AUC0‐tau day 1), mean (SD)",[3]; [15],106.4%
same,"CL/F, mean (SD)","[3]; imarikiren 160 mg oral once daily, nonelderly, Day 1",19.7 (5.1) L/hr
same,"CL/F, mean (SD)","[3]; imarikiren 160 mg oral once daily, nonelderly, Day 7",17.6 (3.3) L/hr
same,"Accumulation index (AUC) percentage (100 × AUC0‐tau day 7/AUC0‐inf day 1), mean (SD)","[3]; imarikiren 160 mg, nonelderly",114.2 (30.0) %
same,"Accumulation index (t1/2) percentage, mean (SD)","[3]; imarikiren 160 mg, nonelderly",119.7 (34.3) %
same,"R(AUC), AUC accumulation factor percentage (100 × AUC0‐tau day 7/AUC0‐tau day 1), mean (SD)","[3]; imarikiren 160 mg, nonelderly",123.0 (32.6) %
same,"Accumulation index (AUC) percentage (100 × AUC0‐tau day 7/AUC0‐inf day 1), mean (SD)",[3]; [16],114.2%
same,"R(AUC), AUC accumulation factor percentage (100 × AUC0‐tau day 7/AUC0‐tau day 1), mean (SD)",[3]; [16],123.0%
same,Plasma concentration reached steady state (based on trough concentration),"[3]; multiple oral administration of 80 mg and 160 mg, nonelderly",≤ 7 days
same,"Change from baseline in PRC, mean (SD)","[4]; imarikiren 80 mg oral once daily, elderly, Day 2 (–1 hr)",78.3 (72.3) pg/mL
same,"Change from baseline in PRC, mean (SD)","[4]; imarikiren 80 mg oral once daily, elderly, Day 7 (23 hrs)",154.4 (168.0) pg/mL
same,"Change from baseline in PRC, mean (SD)","[4]; imarikiren 80 mg oral once daily, nonelderly, Day 2 (–1 hr)",169.3 (140.9) pg/mL
same,"Change from baseline in PRC, mean (SD)","[4]; imarikiren 80 mg oral once daily, nonelderly, Day 7 (23 hrs)",247.1 (130.1) pg/mL
same,"Change from baseline in PRC, mean (SD)","[4]; imarikiren 160 mg oral once daily, nonelderly, Day 2 (–1 hr)",129.5 (106.8) pg/mL
same,"Change from baseline in PRC, mean (SD)","[4]; imarikiren 160 mg oral once daily, nonelderly, Day 7 (23 hrs)",487.3 (264.9) pg/mL
same,Change from baseline in AII,"[5]; 80 mg, elderly, any time",no changes from baseline
same,Change from baseline in AII,"[5]; 160 mg, nonelderly, days 1 through 7",decreased from baseline
same,Food effect on the PK,[6],minimal effect
same,Time after the last administration for which inhibition of PRA was maintained,"[7]; 80 mg (nonelderly and elderly) and 160 mg (nonelderly), once daily for 7 days",at least 71 hours
same,PRA inhibition with multiple dosing,"[7]; for 7 days, sustained for nearly 3 days after the last administration",complete inhibition
same,Inhibition of PRA after single oral administration,PRA [8],completely inhibited PRA
COCCCOc1cc(C[C@@H](C[C@H](N)[C@@H](O)C[C@H](C(=O)NCC(C)(C)C(N)=O)C(C)C)C(C)C)ccc1OC [aliskiren],PRA inhibition at steady state,PRA [9],incomplete PRA inhibition
